MEKK2 mut-MEK5 = signal of MEK5 binding to mutant human MEKK2 PB1 domain; bead flow cytometry, Alexa488-MEK5 binding to MEKK2 mutant; 290,000 tested, 0.35% active; AID 1530; percent response, % at 10 µM; in the data active = percent response above about 24%, passing the limit was not always enough
MEKK2 WT-MEK5 = raises or lowers MEK5 binding to wildtype human MEKK2 PB1 domain. 290,000 tested, 1.1% active. binding response (% of control), % at 10 µM. bead flow cytometry, Alexa488-MEK5 binding to MEKK2 WT; actives lie on both sides. Q9Y2U5; in the data active = binding response below about 67% or above about 130%
DNA FID counter = counter-screen for HCV NS3 helicase inhibitors: DNA intercalator displacement. 290,000 tested, 0.17% active. DNA fluorescent intercalator displacement, fluorescence. inhibition, % at 7.9 µM. AID 1845; in the data active = inhibition above about 37%;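 note: 0% = vehicle and 100% = reference compound; higher means more ethidium bromide displaced from hairpin DNA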
T cruzi inh = T. cruzi replication inhibition | T. cruzi beta-gal in NIH3T3, luminescence, 90 h | inhibition, % (no concentration beside the values) | 300,000 tested, 1.4% active | AID 1885;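 active = mean inhibition across valid replicates above about 55%, limit read from the data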;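 note: signal also drops with host cell toxicity which is not excluded here; 0% = plate median of DMSO wells and 100% = zero luminescence signal; higher percent means less beta-gal luminescence so fewer parasites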
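Test system: β-gal T. cruzi (Tulahuen C4) inside NIH/3T3 cells / Quantity: 5,000 cells/well / Measured by: luminescence from GalScreen with 0.05% NP40, read after 60 min / Medium: DMEM plus 2% FBS / Measure: parasite load inhibition, % / Reagent: Tulahuen C4 trypomastigotes, 5000/well / Schedule: co-culture of at least 90 h after 3 h attachment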
MEKK3 PB1 HTS = raises or lowers MEK5 binding to the human MEKK3 PB1 domain; binding response (% of control), % at 10 µM; 290,000 tested, 1.4% active; Q99759; bead-based flow cytometry, Alexa488-MEK5 binding to MEKK3; actives lie on both sides; 0 = blocked by unlabeled MEK5, 100 = vehicle; AID 1529;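 active = binding response more than 3 SD above or below the average of its plate-row segment, actives on both sides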;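 note: Alexa488 bead fluorescence after subtracting the streptavidin-only scavenger bead signal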
Target sequence (Q99759 whole entry, looked up, the tested form may be a part): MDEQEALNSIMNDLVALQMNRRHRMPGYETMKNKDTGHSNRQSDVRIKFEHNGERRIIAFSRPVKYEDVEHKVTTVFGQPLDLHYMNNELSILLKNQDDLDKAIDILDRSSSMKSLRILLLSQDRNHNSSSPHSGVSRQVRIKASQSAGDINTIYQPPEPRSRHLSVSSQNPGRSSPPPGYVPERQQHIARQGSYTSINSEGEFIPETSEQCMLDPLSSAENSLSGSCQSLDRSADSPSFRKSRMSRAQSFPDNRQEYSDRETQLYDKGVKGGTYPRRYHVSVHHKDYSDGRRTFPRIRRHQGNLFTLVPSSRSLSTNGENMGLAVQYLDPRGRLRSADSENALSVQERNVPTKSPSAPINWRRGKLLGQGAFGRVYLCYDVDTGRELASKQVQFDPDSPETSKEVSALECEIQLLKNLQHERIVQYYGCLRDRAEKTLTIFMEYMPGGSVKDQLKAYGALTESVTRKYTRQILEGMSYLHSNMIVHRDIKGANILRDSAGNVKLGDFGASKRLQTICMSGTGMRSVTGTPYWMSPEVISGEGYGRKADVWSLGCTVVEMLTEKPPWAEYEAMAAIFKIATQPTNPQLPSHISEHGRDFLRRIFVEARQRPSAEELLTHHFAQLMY
HCV NS3 hel inh = HCV NS3 helicase inhibition; inhibition, % at 10.9 µM; NS3 helicase DNA unwinding, Cy5 molecular beacon fluorescence; 290,000 tested, 0.56% active; AID 1800;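 active = inhibition above the mean of all tested compounds plus 3 SD, set per campaign, cut at about 35% in these data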;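 note: 0% = DMSO wells and 100% = thioflavine S control wells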
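Compound dosing – single dose, 10.9 µM nominal final, DMSO 0.8% final · System – NS3 helicase fragment of HCV · Buffer or medium – MOPS pH 6.5, MgCl2, DTT, Tween20, BSA · Signal – Cy5 beacon fluorescence read at start and 1 h · Also added – annealed dual-labelled DNA beacon duplex, ATP-started · Schedule – 1 h at 25 °C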
MEKK2wt confirm = raises or lowers MEK5 binding to wildtype human MEKK2, retest. shares compounds with MEKK3 PB1 HTS. bead flow cytometry, Alexa488-MEK5 binding to MEKK2 WT; actives lie on both sides. binding response (% of control), % at 10 µM. 5,900 tested, 2.4% active. AID 1892; in the data active = binding response below about 16% or above about 210%; inactive = in between
MEKK2mut-MEK5 = signal of MEK5 binding to mutant human MEKK2, retest; bead flow cytometry, Alexa488-MEK5 binding to MEKK2 mutant; percent response, % at 10 µM; 5,900 tested, 2% active; AID 1893; shares compounds with MEKK3 PB1 HTS; in the data active = percent response mostly above about 71%, no sharp cut-off; inactive = mostly below about 38%;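 note: higher means compound restores mutant binding toward wildtype level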
MEKK3 confirm = confirmation of inhibitors of MEK5 binding to human MEKK3. shares compounds with MEKK3 PB1 HTS. bead flow cytometry, Alexa488-MEK5 binding to MEKK3; active compounds read low. binding response (% of control), % at 10 µM. 5,900 tested, 1.8% active;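 active = binding response below 72% of control, or above a set upper limit, though filed actives all read lower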;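 note: 100% = DMSO only wells and 0% = binding blocked by excess unlabeled MEK5; lower values mean stronger disruption of MEK5 binding to MEKK3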
* = called active by the depositor; x = no result shown; [ ] = another dose, or the depositor's remark. Sampled rows, rich in hits. Any-hit rate of the full collection: about 4.1%.

SMILES	MEKK2 mut-MEK5	MEKK2 WT-MEK5	DNA FID counter	T cruzi inh	MEKK3 PB1 HTS	HCV NS3 hel inh	MEKK2wt confirm	MEKK2mut-MEK5	MEKK3 confirm
O=C(Nc1c2c(nc3c1CCC3)CCCC2)c1ccccn1	-1	113	-4	1	122	9	x	x	x
Cc1nc2ccc(-c3nc4ccc(N)cc4[nH]3)cc2[nH]1	x	x	21	-3	25*[inhibitor]	-18	104	12	98
Cc1cccc(Nc2nnc(-c3ccc(N4CCOCC4)c([N+](=O)[O-])c3)c3ccccc23)c1	0	100	0	52	131*	10	88	-10	97
Cc1cc(NCc2ccccc2)c2ccccc2n1	8	149*	1	12	111	-23	116	9	103
O=c1cc(CN2CCOCC2)c2cc(Cl)ccc2o1	0	100	-4	-16	102	4	x	x	x
Cc1ccc2[nH]c3c(N4CCN(Cc5ccccc5)CC4)ncnc3c2c1	1	105	8	-1	111	-32	x	x	x
COc1cccc(-c2ccc(NC(=O)C3CCCN(Cc4cnn(C)c4)C3)cc2)c1 (stereo not drawn)	11	132	20	18	100	-28	x	x	x
O=C1CCCC2=C1C(c1ccc(Cl)cc1)n1c(s/c(=C\c3ccc4ccncc4c3)c1=O)=N2 (stereo not drawn)	-1	81	-10	-23	141*	10	93	-1	100
CCN(CC)c1ccc(/C=C(\C#N)C(=O)c2ccc(Br)cc2)cc1	153*	148*	-13	-111	123	22	49	-48	85
CCOc1cc(CNCCCN2CCOCC2)cc(Br)c1OCc1ccccc1Cl	78*	199*	40*	80*	114	-89	173	33	105
Cc1cc(Cl)c2oc(C(=O)N(C)Cc3ccon3)c(C)c2c1	-4	102	-46	34	102	1	x	x	x
COc1ccc(/C=C2/C(=O)N(Cc3ccccc3)N=C2C)cc1	3	104	0	-8	128*	4	98	2	93
Clc1ccccc1OCc1nn[nH]n1	27	118	-2	-11	131*	-3	107	2	103
CC1C(=O)CC(c2ccccc2)N(C)C1c1ccccc1 (stereo not drawn)	5	111	x	0	108	x	x	x	x
CC(=O)Nc1ccc(S(=O)(=O)N(C)C2CCN(C)CC2)cc1	2	106	0	10	106	0	x	x	x
CC(=O)Nc1nonc1NC(=O)c1ccc(F)cc1	-2	105	-4	2	109	-8	x	x	x
CCC1C(=O)N=C(SCC(=O)Nc2ccc(S(N)(=O)=O)cc2)NC1=O (stereo not drawn)	1	122	-1	0	138*	9	100	-3	98
Clc1ccccc1-c1csc(Nc2cccnc2)n1	-40	59	-2	26	47*[inhibitor]	6	103	5	103
C/C=C/c1ccc(OCCCCN(C)Cc2ccccc2)c(OC)c1	7	139*	18	33	107	-59	120	9	100
CCN(c1ccc(OC)cc1)S(=O)(=O)c1ccc(-c2ccc(=O)[nH]n2)o1	8	102	-24	3	103	-2	x	x	x
COc1ccc(CN2CCN(Cc3c[nH]c4ccccc34)CC2)cc1	12	114	15	51	106	-7	x	x	x
O=C(CSCC(=O)N1CCOCC1)Nc1nc(-c2ccccc2)cs1	22	118	-18	11	131*	-2	96	-1	98
O=C1OCc2cccc([N+](=O)[O-])c21	-1	99	-6	-2	94	-4	x	x	x
C/C=C(\C)C(=O)NCCN1C2=NC[C@H](Cc3ccccc3)N2C[C@H]1Cc1ccc(O)cc1	36	153*	8	-18	108	-25	122	10	99
COc1ccc(N2CCN(C(=O)c3cc4c(s3)-c3ccccc3S(=O)(=O)C4)CC2)cc1	-19	-10*[inhibitor]	-8	-7	82	1	101	5	104
SMILES	MEKK2 mut-MEK5	MEKK2 WT-MEK5	DNA FID counter	T cruzi inh	MEKK3 PB1 HTS	HCV NS3 hel inh	MEKK2wt confirm	MEKK2mut-MEK5	MEKK3 confirm
CCc1ccc(CN2C(=O)c3ccccc3C2C(=O)NC(C)CC)cc1 (stereo not drawn)	1	102	-23	-8	102	-4	x	x	x
O=C(CCc1ccccc1F)N1CCN(c2ccc(C(F)(F)F)cn2)CC1	-1	102	-35	16	102	-10	x	x	x
COc1ccc(/C=C/C(=O)Oc2ccc(/C=N/NC(=O)c3ccccc3)cc2)cc1OC	0	102	-17	-8	138*	3	94	-9	94
CCCCCOc1ccc2oc(=O)c3c(c2c1)CCCN3C(=O)CN1CCCC(C(=O)OCC)C1 (stereo not drawn)	-14	2.0*[inhibitor]	-23	11	2.0*[inhibitor]	-11	96	-2	102
CCC(=O)Nc1nc(NCc2ccccc2OC)n(-c2ccccc2)n1	4	104	-12	3	104	-2	x	x	x
O=C(O)c1cccc(Nc2nc(-c3ccc([N+](=O)[O-])cc3)nc3ccccc23)c1	6	100	-13	-4	108	34	x	x	x
CCS(=O)(=O)c1ccc(N=Nc2ccc(O)c3ncccc23)c(OC)c1	0	108	-4	26	131*	-9	99	1	99
Cc1cc2[nH]c3c(c[n+](C)c4ccccc34)c2cc1C	-2	144*	64*	59*	61	27	201	73*	113
CN(C)CCCN(C(=O)c1ccc(C(=O)c2ccccc2)cc1)c1nc2cc3c(cc2s1)OCCO3	27*	166*	30	38	107	-40	155	23	107
Cc1nn(C)c(C)c1S(=O)(=O)NCCc1ccc(Cl)cc1	5	104	-8	7	99	12	x	x	x
O=C(NCc1nc(-c2ccccc2)no1)c1cccs1	-39	-4.0*[inhibitor]	-3	-13	0.0*[inhibitor]	-5	95	0	99
O=C(OCCNc1nc(-c2ccccc2)nc2ccccc12)c1cccnc1	-1	99	-6	47	92	-14	x	x	x

Screening results (PubChem)
